Data: ChEMBL document CHEMBL1126647, “Fluorine-18-labeled progestin ketals: synthesis and target tissue uptake selectivity of potential imaging agents for receptor-positive breast tumors” (J Med Chem, 1993)

Columns and labels:
Format in all cases: functional, tissue-based
[1] = biological target: T1, Progesterone receptor (Rattus norvegicus) (UniProt Q63449); experiment: Tissue distribution in lung 1 hr after [18F]4 injection into estrogen-primed immature rats co-injected with uterine uptake blocker (ORG 2058)
T1 sequence (whole entry): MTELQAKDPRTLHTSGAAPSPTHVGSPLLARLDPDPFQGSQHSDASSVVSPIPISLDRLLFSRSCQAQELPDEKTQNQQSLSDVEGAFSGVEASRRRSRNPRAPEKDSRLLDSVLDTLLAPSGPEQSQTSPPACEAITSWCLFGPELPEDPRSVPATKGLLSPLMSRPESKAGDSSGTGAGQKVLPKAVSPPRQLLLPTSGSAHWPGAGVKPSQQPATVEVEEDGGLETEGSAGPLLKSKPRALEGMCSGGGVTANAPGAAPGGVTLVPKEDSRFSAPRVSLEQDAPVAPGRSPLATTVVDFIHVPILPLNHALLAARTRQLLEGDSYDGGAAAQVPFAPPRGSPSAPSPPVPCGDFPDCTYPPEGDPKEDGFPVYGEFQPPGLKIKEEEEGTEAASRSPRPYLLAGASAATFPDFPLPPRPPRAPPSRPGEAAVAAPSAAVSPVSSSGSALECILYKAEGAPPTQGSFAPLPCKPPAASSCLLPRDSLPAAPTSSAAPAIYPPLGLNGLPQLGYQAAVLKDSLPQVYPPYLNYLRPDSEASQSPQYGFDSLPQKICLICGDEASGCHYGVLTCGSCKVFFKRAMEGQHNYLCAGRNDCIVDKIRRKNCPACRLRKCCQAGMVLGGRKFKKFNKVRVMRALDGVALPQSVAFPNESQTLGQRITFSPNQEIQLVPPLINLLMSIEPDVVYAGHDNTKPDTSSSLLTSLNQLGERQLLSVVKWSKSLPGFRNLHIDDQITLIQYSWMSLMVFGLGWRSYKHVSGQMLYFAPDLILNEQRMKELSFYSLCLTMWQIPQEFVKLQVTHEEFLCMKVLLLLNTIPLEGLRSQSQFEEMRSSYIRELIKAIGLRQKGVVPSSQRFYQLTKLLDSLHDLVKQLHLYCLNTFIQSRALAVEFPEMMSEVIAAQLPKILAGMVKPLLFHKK
How it was run: (§1)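 Blocking group: estrogen-primed immature female Sprague-Dawley rats (estradiol 5 μg s.c. ×2 days, used 24 h later). ORG 2058 18 μg was co-injected with the tracer dose iv via tail vein, 0.2 mL injection volume in 10% ethanol/saline. Killed 1 h later; tissues weighed and gamma-counted. Results as %ID/g or ratios, mean ± SD, n = 5.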

[2] = biological target: T1, Progesterone receptor (Rattus norvegicus); experiment: Tissue distribution in liver 1 hr after [18F]4 injection into estrogen-primed immature rats co-injected with uterine uptake blocker (ORG 2058); how it was run: as §1
[3] = biological target: T1, Progesterone receptor (Rattus norvegicus); experiment: Tissue distribution in fat 1 hr after [18F]4 injection into estrogen-primed immature rats co-injected with uterine uptake blocker (ORG 2058); conditions: Adipose tissue; how it was run: as §1
[4] = biological target: T1, Progesterone receptor (Rattus norvegicus); experiment: Tissue distribution in lung 1 hr after [18F]4 injection into estrogen-primed immature rats at normal dose
How it was run: (§2)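 Female Sprague-Dawley rats, 23 days old, primed with estradiol 5 μg s.c. in 20% ethanol/sunflower oil on two days and used 24 h later. Under ether, they received 51 μCi tracer (30 Ci/mmol) iv via the tail vein in 0.1 mL 10% ethanol/saline. Killed by decapitation at 1 h; tissues weighed and gamma-counted. Results as %ID/g or tissue ratios, mean ± SD, n = 5.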

[5] = biological target: T1, Progesterone receptor (Rattus norvegicus); experiment: Tissue distribution in bone 1 hr after [18F]4 injection into estrogen-primed immature rats at low dose; conditions: Bone element
How it was run: (§3)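 Estrogen-primed immature female Sprague-Dawley rats (estradiol 5 μg s.c. daily ×2, used 24 h later) were given a reduced tracer dose of 30 μCi in 0.04 mL 10% ethanol/saline, tail vein iv, under ether. Decapitated at 1 h; organs weighed and gamma-counted. Results as %ID/g or uterus/tissue ratio, mean ± SD, n = 5.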

[6] = biological target: T1, Progesterone receptor (Rattus norvegicus); experiment: Tissue distribution in ovaries 1 hr after [18F]4 injection into estrogen-primed immature rats at normal dose; conditions: Female gonad; how it was run: as §2
[7] = biological target: T1, Progesterone receptor (Rattus norvegicus); experiment: Tissue distribution in uterus 1 hr after [18F]4 injection into estrogen-primed immature rats at normal dose; how it was run: as §2
[8] = biological target: T1, Progesterone receptor (Rattus norvegicus); experiment: Tissue distribution in uterus/blood 3 hr after [18F]4 injection into estrogen-primed immature rats at low dose
[9] = biological target: T1, Progesterone receptor (Rattus norvegicus); experiment: Tissue distribution in liver 1 hr after [18F]4 injection into estrogen-primed immature rats at low dose; how it was run: as §3
[10] = biological target: T1, Progesterone receptor (Rattus norvegicus); experiment: Tissue distribution in brain 1 hr after [18F]4 injection into estrogen-primed immature rats at normal dose; how it was run: as §2
[11] = biological target: T1, Progesterone receptor (Rattus norvegicus); experiment: Tissue distribution in muscle 3 hr after [18F]4 injection into estrogen-primed immature rats
How it was run: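 Immature female Sprague-Dawley rats, estradiol-primed (5 μg s.c. in 20% ethanol/sunflower oil, two successive days, used 24 h later). Tracer (30 Ci/mmol) in 10% ethanol/saline was injected iv into the tail vein under ether anesthesia. Animals were decapitated 3 h postinjection; organs weighed and gamma-counted. %ID/g, mean ± SD, n = 5.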

Injected dose/g [1] [%]	Injected dose/g [2] [%]	Injected dose/g [3] [%]	Injected dose/g [4] [%]	Injected dose/g [5] [%]	Injected dose/g [6] [%]	Injected dose/g [7] [%]	uterus/blood ratio [8]	Injected dose/g [9] [%]	Injected dose/g [10] [%]	Injected dose/g [11] [%]	Compound
0.54	3.56	2.76	0.6	0.68	2.8	3.65	38	3.93	0.34	0.16	C[C@@]1(c2ccc(F)cc2)O[C@@H]2CC3C4CCC5=CC(=O)CC[C@@H]5C4CC[C@]3(C)[C@]2(C(=O)CO)O1 (some centres not stated)
1.26	3.16	3.77	1.3	1.77	3.93	3.08	7.57	3.62	0.56	0.49	CC(=O)[C@@]12O[C@](C)(c3ccc(F)cc3)O[C@@H]1CC1C3CCC4=CC(=O)CC[C@]4(C)C3CC[C@@]12C (some centres not stated)
